Source: ChEMBL document CHEMBL3758140, “Exploring the role of chloro and methyl substitutions in 2-phenylthiomethyl-benzoindole derivatives for 5-LOX enzyme inhibition” (Eur J Med Chem, 2016)
Activity calls are given as the source filed them. No cut-off for these calls is given here.

How the values were obtained:
[1] = target: T1, Polyunsaturated fatty acid 5-lipoxygenase (Homo sapiens, UniProt P09917); assay: Inhibition of human recombinant 5-LOX expressed in Escherichia coli BL21 using arachidonic acid as substrate assessed as LTB4 formation preincubated for 15 mins measured after 10 mins by HPLC analysis
T1 sequence (P09917 whole entry): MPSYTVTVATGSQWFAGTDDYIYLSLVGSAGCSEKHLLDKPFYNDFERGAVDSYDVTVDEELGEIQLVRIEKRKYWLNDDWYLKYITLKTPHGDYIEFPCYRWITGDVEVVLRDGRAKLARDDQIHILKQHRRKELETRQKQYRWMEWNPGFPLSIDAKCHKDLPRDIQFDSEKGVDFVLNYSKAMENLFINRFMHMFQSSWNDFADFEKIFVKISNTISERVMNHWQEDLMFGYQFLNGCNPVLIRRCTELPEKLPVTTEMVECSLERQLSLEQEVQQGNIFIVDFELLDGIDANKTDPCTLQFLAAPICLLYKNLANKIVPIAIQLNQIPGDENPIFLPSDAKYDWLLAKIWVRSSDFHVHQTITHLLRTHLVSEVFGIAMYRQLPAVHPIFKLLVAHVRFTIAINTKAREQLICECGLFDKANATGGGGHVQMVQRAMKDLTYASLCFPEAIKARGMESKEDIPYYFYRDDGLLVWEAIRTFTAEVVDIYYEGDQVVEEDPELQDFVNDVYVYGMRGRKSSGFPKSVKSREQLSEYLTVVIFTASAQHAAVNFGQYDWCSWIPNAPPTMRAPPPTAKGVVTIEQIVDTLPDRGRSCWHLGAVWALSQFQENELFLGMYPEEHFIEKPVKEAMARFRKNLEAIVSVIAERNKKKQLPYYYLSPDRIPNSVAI
Procedure, shortened: (§1)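 Human recombinant 5-LOX expressed in E. coli BL21 (pT3-5LO) at 37 °C, purified, and used immediately. 0.5 µg enzyme in PBS/EDTA preincubated with compound for 15 min at 4 °C, then prewarmed 30 s at 37 °C. Reaction started with 2 mM CaCl₂ plus 20 µM arachidonic acid, run 10 min at 37 °C, and metabolites analyzed by HPLC. Mean ± S.E.M., n = 3–4.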

[2] = target: T1, Polyunsaturated fatty acid 5-lipoxygenase; assay: Inhibition of 5-LOX in human intact polymorphonuclear leukocytes preincubated for 15 mins with CaCl2, A23187 measured after 10 mins by HPLC analysis
Procedure, shortened: (§2)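 Human PMNL isolated from blood of healthy adult donors. 5 × 10⁶ cells in 1 ml PG buffer preincubated with compound for 15 min at 37 °C, then stimulated with 1 mM CaCl₂ plus 2.5 µM A23187. After 10 min at 37 °C, stopped with methanol, centrifuged, and supernatant products analyzed by HPLC. Mean ± S.E.M., n = 3–4.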

[3] = target: T2, Polyunsaturated fatty acid 5-lipoxygenase (Homo sapiens) (UniProt P09917); assay: Inhibition of human recombinant 5-LOX expressed in Escherichia coli BL21 using arachidonic acid as substrate assessed as remaining enzyme activity by measuring LTB4 formation at 1 uM preincubated for 15 mins measured after 10 mins by HPLC analysis; procedure, shortened: as §1
T2 sequence (whole entry): T1 sequence (P09917 whole entry)

[4] = target: T2, Polyunsaturated fatty acid 5-lipoxygenase (Homo sapiens); assay: Inhibition of 5-LOX in human intact polymorphonuclear leukocytes assessed as remaining enzyme activity at 10 uM preincubated for 15 mins with CaCl2, A23187 measured after 10 mins by HPLC analysis; procedure, shortened: as §2
[5] = target: T2, Polyunsaturated fatty acid 5-lipoxygenase (Homo sapiens); assay: Inhibition of human recombinant 5-LOX expressed in Escherichia coli BL21 using arachidonic acid as substrate assessed as remaining enzyme activity by measuring LTB4 formation at 10 uM preincubated for 15 mins measured after 10 mins by HPLC analysis; procedure, shortened: as §1
Mus musculus [6] = assay: Antiinflammatory activity in ICR mouse assessed as reduction in carrageenan-induced paw oedema volume at 1 to 4 mg/kg, ip administered 30 mins before carrageenan challenge measured after 2 to 4 hrs by hydroplethysmometer relative to vehicle-treated control; type: functional, organism-based
Procedure, shortened: (§3)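 Male ICR mice, 8 weeks, housed 5 per cage with 12:12 h light:dark cycle, 22 ± 1 °C, 60 ± 10% humidity, acclimatized at least 1 week. Compounds given i.p. (1–4 mg/kg; zileuton reference 20 mg/kg) 30 min before intraplantar carrageenan. Hind paw volume increase (oedema) followed for 6 h versus vehicle-treated group. Mean ± SEM, n = 6–8 per group.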

Prostaglandin E synthase = target: T3, Prostaglandin E synthase (Homo sapiens, UniProt O14684); assay: Inhibition of IL-1beta-activated m-PGES-1 in microsome of human A549 cells assessed as PGE2 formation preincubated for 15 mins followed by PGH2 addition measured after 1 min by RP-HPLC analysis; type: cell-based
T3 sequence (O14684 whole entry): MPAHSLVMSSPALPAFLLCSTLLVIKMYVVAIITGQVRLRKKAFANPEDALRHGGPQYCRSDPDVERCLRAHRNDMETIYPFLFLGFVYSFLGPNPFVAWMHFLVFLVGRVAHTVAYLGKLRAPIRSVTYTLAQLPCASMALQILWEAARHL
Procedure, shortened: (§4)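 Microsomes from A549 cells prepared by sonication and differential centrifugation (10,000 g, then 174,000 g), stored at −80 °C. Diluted in 0.1 M potassium phosphate pH 7.4 with 2.5 mM glutathione and preincubated with compound (DMSO vehicle, 1% final) 15 min at 4 °C. Started with 20 µM PGH₂ (final), run 1 min at 4 °C, stopped with FeCl₂/citric acid plus 11β-PGE₂ internal standard. PGE₂ isolated by C18 SPE and quantified by RP-HPLC with UV at 195 nm. IC50 from three determinations at 0.1, 1 and 10 µM.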

Mus musculus [7] = assay: Antiinflammatory activity in ICR mouse assessed as reduction in carrageenan-induced paw oedema volume at 4 mg/kg, ip administered 30 mins before carrageenan challenge measured after 4 hrs by hydroplethysmometer; type: functional; design: scale not given: the % may be the effect or the level left; procedure, shortened: as §3
[8] = target: T4, Prostaglandin E synthase (Homo sapiens) (UniProt O14684); assay: Inhibition of IL-1beta-activated m-PGES-1 in microsome of human A549 cells assessed as PGE2 formation at 10 uM preincubated for 15 mins followed by PGH2 addition measured after 1 min by RP-HPLC analysis; type: cell-based; procedure, shortened: as §4
T4 sequence (whole entry): T3 sequence (O14684 whole entry)

[9] = target: T4, Prostaglandin E synthase (Homo sapiens); assay: Inhibition of IL-1beta-activated m-PGES-1 in microsome of human A549 cells assessed as remaining enzyme activity by measuring PGE2 formation at 10 uM preincubated for 15 mins followed by PGH2 addition measured after 1 min by RP-HPLC analysis; type: cell-based; procedure, shortened: as §4
Mus musculus [10] = assay: Antiinflammatory activity in ICR mouse assessed as reduction in carrageenan-induced paw oedema volume at 20 mg/kg, ip administered 30 mins before carrageenan challenge measured after 0 to 6 hrs by hydroplethysmometer; type: functional; design: scale not given: the % may be the effect or the level left; procedure, shortened: as §3

| SMILES | IC50 [1] [nM] | IC50 [2] [nM] | further results |
| --- | --- | --- | --- |
| CCOC(=O)c1c(CSc2c(C)cccc2C)[nH]c2c1cc(O)c1ccccc12 | > 1000 | 170 | Activity [3]: 65.9% |
| CCOC(=O)c1c(CSc2ccccc2Cl)n(CC)c2c1cc(OCC)c1ccccc12 | > 10000 | > 10000 | Activity [4]: 95.5%; Activity [5]: 99.4% |
| CCOC(=O)c1c(CSc2c(C)cc(C)cc2C)n(C)c2ccc(O)cc12 |  |  | inhibition [8]: 27.8%; Activity [9]: 87.3%; Activity (Mus musculus [7]): 60.9% |
| CC(c1cc2ccccc2s1)N(O)C(N)=O (configuration not stated) [ZILEUTON] |  |  | Activity (Mus musculus [10]): 38.2% |
| CCOC(=O)c1c(CSc2ccccc2Cl)[nH]c2c1cc(OC)c1ccccc12 | 1740 | 1150 |  |
| CCOC(=O)c1c(CSc2ccc(Cl)c(Cl)c2)[nH]c2c1cc(O)c1ccccc12 | 930 | 237 |  |
| CCOC(=O)c1c(CSc2cc(C)cc(C)c2)[nH]c2c1cc(O)c1ccccc12 | > 1000 | 290 | Activity [3]: 63% |
| CCOC(=O)c1c(CSc2ccccc2Cl)n(C)c2c1cc(O)c1ccccc12 | > 10000 | > 10000 | Activity [4]: 61.9%; Activity [5]: 81.4% |
| CCOC(=O)c1c(CSc2ccccc2Cl)[nH]c2c1cc(OCC)c1ccccc12 | 2040 | 1260 |  |

Second part, led by results:

| IC50 [1] [nM] | IC50 [2] [nM] | SMILES | further results |
| --- | --- | --- | --- |
| > 1000 | 657 | CCOC(=O)c1c(CSc2cccc(Cl)c2Cl)[nH]c2c1cc(O)c1ccccc12 | Activity [3]: 72% |
| 170 | 190 | CCOC(=O)c1c(CSc2c(Cl)cccc2Cl)[nH]c2c1cc(O)c1ccccc12 | Activity (Mus musculus [6]): inactive; IC50 (Prostaglandin E synthase): 1330 nM; Activity (Mus musculus [7]): 9.1% |
| 200 | 370 | CCOC(=O)c1c(CSc2c(C)cc(C)cc2C)[nH]c2c1cc(O)c1ccccc12 | IC50 (Prostaglandin E synthase): 1930 nM; Activity (Mus musculus [7]): 77.4% |
| > 10000 | > 10000 | CCOC(=O)c1c(CSc2ccccc2Cl)n(C)c2c1cc(OC)c1ccccc12 | Activity [4]: 97.6%; Activity [5]: 98.7% |
| 330 | 255 | CCOC(=O)c1c(CSc2ccccc2C)[nH]c2c1cc(O)c1ccccc12 |  |
| > 1000 | 257 | CCOC(=O)c1c(CSc2cccc(Cl)c2)[nH]c2c1cc(O)c1ccccc12 | Activity [3]: 63.8% |
| 820 | 182 | CCOC(=O)c1c(CSc2ccccc2Cl)[nH]c2c1cc(O)c1ccccc12 |  |
| 220 | 240 | CCOC(=O)c1c(CSc2cc(Cl)cc(Cl)c2)[nH]c2c1cc(O)c1ccccc12 | Activity (Mus musculus [6]): Active; IC50 (Prostaglandin E synthase): 13800 nM; Activity (Mus musculus [7]): 60% |
